# Calls of active or inactive are those of the source. The calls are words filed in the database; no cut-off is given here.
# Key:
# Quadruplex RNA [1] = experiment: Binding affinity to DHX15 rG4 (unknown origin) assessed as dissociation constant measured after 320 secs by SPR analysis; assay type: nucleic-acid assay
# Reticulocyte [2] = experiment: Inhibition of DHX15 mRNA translation in rabbit reticulocyte lysate transfected with DHX15-G4-Del-FL at upto 50 uM incubated for 15 mins by firefly luciferase assay; assay type: functional, subcellular; settings: Oryctolagus cuniculus
# Method in brief: (§1)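 Cell-free translation: in vitro transcribed firefly luciferase reporter RNAs carrying DHX15 5' region (WT or G4-deleted) incubated in rabbit reticulocyte lysate with analyte, dose-dependent; luciferase activity as translation read-out; IC50 from dose-response.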
# Quadruplex RNA [3] = experiment: Binding affinity to DHX15 rG4 (unknown origin) assessed as induction of RNA G quadruplex formation by measuring increase in intensity at 4 to 20 uM in presence of KCl by circular dichroism method; assay type: nucleic-acid assay; settings: dose 4-20 µM
# Quadruplex RNA [4] = experiment: Displacement of Hoechst 33258 from DHX15 rG4 (unknown origin) at 100 uM measured after 15 mins by FID assay relative to control; assay type: nucleic-acid assay
# Method in brief: (§2)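 Fluorescent intercalator displacement on DHX15 rG4, dose-dependent, using thioflavin T or Hoechst 33258 (groove binder) as probe; displacement measured as loss of probe fluorescence.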
# Quadruplex RNA [5] = experiment: Binding affinity to DHX15 rG4 (unknown origin) assessed as thermal stability by measuring change in melting temperature at 50 uM by circular dichroism method; assay type: nucleic-acid assay
# Method in brief: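 CD thermal melt of DHX15 rG4 with 50 μM analyte present; stabilization reported as ΔTm.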
# Quadruplex RNA [6] = experiment: Displacement of ThT from DHX15 rG4 (unknown origin) at upto 100 uM measured after 15 mins by FID assay relative to control; assay type: nucleic-acid assay; method in brief: as §2
# [7] = Inhibition of DHX15 mRNA translation in rabbit reticulocyte lysate transfected with DHX15-G4-WT-FL at upto 50 uM incubated for 15 mins by firefly luciferase assay relative to control; assay type: functional, Oryctolagus cuniculus; settings: 0.25 h, up to 50 µM; method in brief: as §1
# [8] = Inhibition of DHX15 mRNA translation in rabbit reticulocyte lysate transfected with DHX15-G4-WT-FL incubated for 15 mins by firefly luciferase assay; assay type: functional, subcellular, Oryctolagus cuniculus; method in brief: as §1
# [9] = Inhibition of DHX15 mRNA translation in rabbit reticulocyte lysate transfected with DHX15-G4-WT-FL at 10 uM incubated for 15 mins by firefly luciferase assay relative to control; assay type: functional; settings: Oryctolagus cuniculus, 0.25 h; method in brief: as §1
# Reticulocyte [10] = experiment: Inhibition of DHX15 mRNA translation in rabbit reticulocyte lysate transfected with DHX15-G4-Del-FL at 10 uM incubated for 15 mins by firefly luciferase assay; assay type: functional, subcellular; settings: Oryctolagus cuniculus; method in brief: as §1
smiles,measurement,setting,value
O=C(O)[C@@H]1Cc2ccccc2CN1,Kd,Quadruplex RNA [1],> 100 µM
Nc1cc2[nH]c(=O)[nH]c2cc1N1CCCC1,Kd,Quadruplex RNA [1],12.6 µM
same,inhibition,Reticulocyte [2],inactive
same,Activity,Quadruplex RNA [3],Active
same,Activity,Quadruplex RNA [4],20%
same,ΔTm,Quadruplex RNA [5],3.6 °C
same,Activity,Quadruplex RNA [6],50%
same,inhibition (INH),[7],57%
same,IC50,[8],22.9 µM
O=C(O)[C@H]1Cc2ccccc2CN1,Kd,Quadruplex RNA [1],> 100 µM
CN(C)c1ccc(Nc2c3ccc(NC(=O)CCN4CCCC4)cc3nc3cc(NC(=O)CCN4CCCC4)ccc23)cc1,inhibition at 10 µM,[9],67%
same,inhibition,Reticulocyte [10],inactive

# — ChEMBL document CHEMBL5532739, “Competitive Microarray Screening Reveals Functional Ligands for the DHX15 RNA G-Quadruplex” (ACS Med Chem Lett, 2024)
